Measurements from ChEMBL document CHEMBL2417509, “Synthesis and biological evaluation of prodigiosene conjugates of porphyrin, estrone and 4-hydroxytamoxifen” (2013).

Legend:
Format in all cases: functional
PC-3 = assay: Cytotoxicity against human PC3 cells after 2 days by sulforhodamine B assay; conditions: PC-3, 48 h
Summary of the method: (§1)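 NCI60 multi-dose screen, 59 human tumour lines available. Cells exposed to compound across a 5-log mol/L concentration range for 2 days, then fixed and stained with sulphorhodamine B, optical density read. Growth inhibition calculated against time-zero control and untreated cells. GI50 derived from the dose series, average of two replicates.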

SN12C = assay: Cytotoxicity against human SN12C cells after 2 days by sulforhodamine B assay; conditions: 48 h; summary of the method: as §1
CAKI-1 = assay: Cytotoxicity against human CAKI-1 cells after 2 days by sulforhodamine B assay; conditions: CAKI-1, 48 h; summary of the method: as §1
ACHN = assay: Cytotoxicity against human ACHN cells after 2 days by sulforhodamine B assay; conditions: 48 h; summary of the method: as §1
786-0 = assay: Cytotoxicity against human 786-0 cells after 2 days by sulforhodamine B assay; conditions: 786-0, 48 h; summary of the method: as §1
[1] = Cytotoxicity against human NCI-ADR-RES cells after 2 days by sulforhodamine B assay; conditions: 48 h; summary of the method: as §1
OVCAR-4 = assay: Cytotoxicity against human OVCAR4 cells after 2 days by sulforhodamine B assay; conditions: OVCAR-4, 48 h; summary of the method: as §1
UACC-62 = assay: Cytotoxicity against human UACC62 cells after 2 days by sulforhodamine B assay; conditions: UACC-62, 48 h
Summary of the method: (§2)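 NCI DTP NCI60 multi-dose screen (59 human tumour lines available). Cells exposed to compound over a 5-log mol/L concentration range for 2 days, then fixed and stained with sulphorhodamine B, with optical density read. Growth inhibition calculated relative to time-zero cells and untreated cells, giving GI50 (half-maximal growth inhibition concentration). Average of two replicates.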

UACC-257 = assay: Cytotoxicity against human UACC257 cells after 2 days by sulforhodamine B assay; conditions: UACC-257, 48 h; summary of the method: as §2
SK-MEL-28 = assay: Cytotoxicity against human SK-MEL-28 cells after 2 days by sulforhodamine B assay; conditions: SK-MEL-28, 48 h; summary of the method: as §1
Malme-3M = assay: Cytotoxicity against human MALME-3M cells after 2 days by sulforhodamine B assay; conditions: 48 h; summary of the method: as §1
SNB-75 = assay: Cytotoxicity against human SNB75 cells after 2 days by sulforhodamine B assay; conditions: SNB-75, 48 h; summary of the method: as §2
SF-295 = assay: Cytotoxicity against human SF295 cells after 2 days by sulforhodamine B assay; conditions: SF-295, 48 h; summary of the method: as §1
HT-29 = assay: Cytotoxicity against human HT-29 cells after 2 days by sulforhodamine B assay; conditions: HT-29, 48 h; summary of the method: as §1
HCT-15 = assay: Cytotoxicity against human HCT15 cells after 2 days by sulforhodamine B assay; conditions: HCT-15, 48 h; summary of the method: as §1
HCT-116 = assay: Cytotoxicity against human HCT116 cells after 2 days by sulforhodamine B assay; conditions: HCT-116, 48 h; summary of the method: as §1
HCC 2998 = assay: Cytotoxicity against human HCC2998 cells after 2 days by sulforhodamine B assay; conditions: HCC 2998, 48 h; summary of the method: as §1
COLO 205 = assay: Cytotoxicity against human COLO205 cells after 2 days by sulforhodamine B assay; conditions: COLO 205, 48 h; summary of the method: as §1
NCI-H460 = assay: Cytotoxicity against human NCI-H460 cells after 2 days by sulforhodamine B assay; conditions: NCI-H460, 48 h; summary of the method: as §1
NCI-H322M = assay: Cytotoxicity against human NCI-H322M cells after 2 days by sulforhodamine B assay; conditions: 48 h; summary of the method: as §1
NCI-H226 = assay: Cytotoxicity against human NCI-H226 cells after 2 days by sulforhodamine B assay; conditions: NCI-H226, 48 h; summary of the method: as §1
A549 = assay: Cytotoxicity against human A549/ATCC cells after 2 days by sulforhodamine B assay; conditions: A549, 48 h; summary of the method: as §1
SR = assay: Cytotoxicity against human SR cells after 2 days by sulforhodamine B assay; conditions: 48 h; summary of the method: as §2
MOLT-4 = assay: Cytotoxicity against human MOLT4 cells after 2 days by sulforhodamine B assay; conditions: MOLT-4, 48 h; summary of the method: as §1
CCRF-CEM = assay: Cytotoxicity against human CCRF-CEM cells after 2 days by sulforhodamine B assay; conditions: 48 h; summary of the method: as §1
[2] = Cytotoxicity against human Hs578T cells after 2 days by sulforhodamine B assay; conditions: Hs-578T, 48 h; summary of the method: as §1
MDA-MB-231 = assay: Cytotoxicity against human MDA-MB-231 cells after 2 days by sulforhodamine B assay; conditions: MDA-MB-231, 48 h; summary of the method: as §1
MCF7 = assay: Cytotoxicity against human MCF7 cells after 2 days by sulforhodamine B assay; conditions: MCF7, 48 h; summary of the method: as §1
DU-145 = assay: Cytotoxicity against human DU145 cells after 2 days by sulforhodamine B assay; conditions: DU-145, 48 h; summary of the method: as §1
UO-31 = assay: Cytotoxicity against human UO31 cells after 2 days by sulforhodamine B assay; conditions: UO-31, 48 h; summary of the method: as §2
[3] = read-out: LC50 (the source's name)

CCC(=C(c1ccc(OCCN(C)C)cc1)c1ccc(OC(=O)CCCCC(=O)C2=C(C)/C(=C/c3[nH]c(-c4ccc[nH]4)cc3OC)N=C2C)cc1)c1ccccc1
GI50 (PC-3): 4.57 µM
LC50 (concentration killing 50% of cells) (PC-3): 58.9 µM
TGI (PC-3): 20.4 µM
GI50 (SN12C): 5.37 µM
TGI (SN12C): 21.4 µM
CC50 (SN12C; [3]): 56.2 µM
GI50 (CAKI-1): 6.31 µM
LC50 (concentration killing 50% of the cells present at time zero) (CAKI-1): > 100 µM
TGI (CAKI-1): 36.3 µM
GI50 (ACHN): 4.79 µM
LC50 (concentration killing 50% of cells) (ACHN): 77.6 µM
TGI (ACHN): 22.9 µM
GI50 (786-0): 4.79 µM
LC50 (concentration killing 50% of cells) (786-0): 52.5 µM
TGI (786-0): 19 µM
GI50 [1]: 12.6 µM
TGI [1]: 46.8 µM
CC50 [1, 3]: > 100 µM
GI50 (OVCAR-4): 4.37 µM
LC50 (concentration killing 50% of cells) (OVCAR-4): 70.8 µM
TGI (OVCAR-4): 22.4 µM
GI50 (UACC-62): 4.9 µM
TGI (UACC-62): 17.8 µM
CC50 (UACC-62; [3]): 45.7 µM
GI50 (UACC-257): 12 µM
TGI (UACC-257): 28.8 µM
CC50 (UACC-257; [3]): 69.2 µM
GI50 (SK-MEL-28): 11.5 µM
LC50 (SK-MEL-28): 49 µM
TGI (SK-MEL-28): 24 µM
GI50 (Malme-3M): 9.33 µM
LC50 (Malme-3M): > 100 µM
TGI (Malme-3M): 34.7 µM
GI50 (SNB-75): 5.25 µM
LC50 (concentration killing 50% of starting cells) (SNB-75): 44.7 µM
TGI (SNB-75): 18.2 µM
GI50 (SF-295): 7.24 µM
LC50 (SF-295): 45.7 µM
TGI (SF-295): 20.4 µM
GI50 (HT-29): 3.02 µM
LC50 (HT-29): 74.1 µM
TGI (HT-29): 14.8 µM
GI50 (HCT-15): 4.47 µM
LC50 (HCT-15): > 100 µM
TGI (HCT-15): 28.8 µM
GI50 (HCT-116): 3.55 µM
LC50 (concentration killing 50% of cells vs time zero) (HCT-116): 37.1 µM
TGI (HCT-116): 13.8 µM
GI50 (HCC 2998): 13.2 µM
LC50 (50% lethal concentration) (HCC 2998): 53.7 µM
TGI (HCC 2998): 26.9 µM
GI50 (COLO 205): 10.7 µM
LC50 (concentration killing 50% of cells) (COLO 205): 50.1 µM
TGI (COLO 205): 22.9 µM
GI50 (NCI-H460): 3.98 µM
LC50 (NCI-H460): 53.7 µM
TGI (NCI-H460): 15.5 µM
GI50 (NCI-H322M): 13.5 µM
LC50 (concentration killing 50% of cells) (NCI-H322M): 69.2 µM
TGI (NCI-H322M): 30.9 µM
GI50 (NCI-H226): 14.1 µM
LC50 (NCI-H226): 83.2 µM
TGI (NCI-H226): 34.7 µM
GI50 (A549): 3.89 µM
LC50 (concentration giving 50% net cell kill) (A549): 50.1 µM
TGI (A549): 15.8 µM
GI50 (SR): 3.02 µM
LC50 (concentration giving 50% net cell kill) (SR): > 100 µM
TGI (SR): 20.9 µM
GI50 (MOLT-4): 1740 nM
TGI (MOLT-4): 25.1 µM
CC50 (MOLT-4; [3]): > 100 µM
GI50 (CCRF-CEM): 320 nM
TGI (CCRF-CEM): > 100 µM
CC50 (CCRF-CEM; [3]): > 100 µM
GI50 [2]: 5.01 µM
TGI [2]: 47.9 µM
CC50 [2, 3]: > 100 µM
GI50 (MDA-MB-231): 2000 nM
LC50 (MDA-MB-231): 33.9 µM
TGI (MDA-MB-231): 11.5 µM
GI50 (MCF7): 50 nM
LC50 (concentration giving 50% net cell kill) (MCF7): 4.68 µM
TGI (MCF7): 1200 nM
GI50 (DU-145): 7.76 µM
LC50 (concentration killing 50% of starting cells) (DU-145): 50.1 µM
TGI (DU-145): 20.9 µM
GI50 (UO-31): 2820 nM
LC50 (UO-31): 87.1 µM
TGI (UO-31): 21.4 µM
